Assay results from ChEMBL document CHEMBL1629663, “Postantibiotic effects of telavancin against 16 gram-positive organisms” (Antimicrob Agents Chemother, 2009).
In brackets after ≈: the same amount, converted by molar mass.

Tests used:
Staphylococcus aureus [1] = test: Antimicrobial activity against vancomycin-susceptible-, methicillin-resistant Staphylococcus aureus 1307 assessed as time required to induce post antibiotic sub-MIC effect at 0.4 times MIC […] by plate counting method; assay type: functional
Procedure, shortened: (§1)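 After 1 h preexposure to 10× MIC at 35°C and 1:1,000 dilution, cultures were split, and drug was re-added to final 0.2, 0.3 or 0.4× MIC, with a drug-free tube. Viable counts were taken every 2 h until McFarland 1 turbidity. Duration was derived from log10 CFU/ml versus time curves. Two experiments were run, each with a new inoculum.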

Staphylococcus aureus [2] = test: Antimicrobial activity against vancomycin-susceptible-, methicillin-resistant Staphylococcus aureus 1306 assessed as time required to induce post antibiotic sub-MIC effect at 0.2 times MIC pre-exposed to Telavancin […] by plate counting method; assay type: functional; procedure, shortened: as §1
Staphylococcus aureus [3] = test: Antimicrobial activity against vancomycin-susceptible-, methicillin-resistant Staphylococcus aureus 1307 assessed as time required to induce sub-MIC effect at 0.2 times MIC exposed for 2 hrs by plate counting method; assay type: functional
Procedure, shortened: (§2)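 Sub-MIC effect: cultures not preexposed to drug were diluted and handled as in the PA-SME procedure in Mueller-Hinton broth with final 0.2, 0.3 or 0.4× MIC, plus a drug-free control. Viable plate counts were taken every 2 h until McFarland 1 turbidity. Duration was derived from growth curves. Two experiments were run, each with a new inoculum.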

Staphylococcus aureus [4] = test: Antimicrobial activity against vancomycin-susceptible-, methicillin-resistant Staphylococcus aureus 1130 assessed as post-antibiotic effect at 10 times MIC pre-exposed to Telavancin for 1 hr by plate counting method; assay type: functional
Procedure, shortened: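 Direct colony suspensions (~5 × 10^6 CFU/ml) were exposed to 10× MIC for 1 h at 35°C with shaking in Mueller-Hinton broth, then diluted 1:1,000 to remove drug. Viable plate counts were taken before exposure, at 0 h, then every 2 h until turbidity reached McFarland 1. PAE = T − C, the time for counts to rise 1 log10 versus the unexposed control. Two separate experiments were run.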

Staphylococcus aureus [5] = test: Antimicrobial activity against heterogenous vancomycin-intermediate-, methicillin-resistant Staphylococcus aureus 618 by microdilution method; assay type: functional
Staphylococcus aureus [6] = test: Antimicrobial activity against vancomycin-intermediate-, methicillin-resistant Staphylococcus aureus 1984 by microdilution method; assay type: functional
Staphylococcus aureus [7] = test: Antimicrobial activity against vancomycin-susceptible-, methicillin-resistant Staphylococcus aureus 1306 by microdilution method; assay type: functional
Staphylococcus aureus [8] = test: Antimicrobial activity against vancomycin-intermediate-, methicillin-resistant Staphylococcus aureus 1984 assessed as time required to induce post antibiotic sub-MIC effect at 0.4 times MIC […] by plate counting method; assay type: functional
Procedure, shortened: (§3)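 PAE was first induced with 10× MIC for 1 h at 35°C (inoculum about 5 × 10^6 CFU/ml, Mueller-Hinton broth) and ended by 1:1,000 dilution. Cultures were then split and given 0.2, 0.3 or 0.4× MIC, with one tube left without drug. Viable counts were taken before exposure, after dilution, then every 2 h until McFarland no. 1 turbidity. Two separate experiments, each with a new inoculum.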

Staphylococcus aureus [9] = test: Antimicrobial activity against vancomycin-intermediate-, methicillin-resistant Staphylococcus aureus 1984 assessed as time required to induce sub-MIC effect at 0.3 times MIC exposed for 2 hrs by plate counting method; assay type: functional
Procedure, shortened: (§4)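 SME, viable plate count method: no prior drug exposure. About 5 × 10^6 CFU/ml in Mueller-Hinton broth at 35°C received 0.2, 0.3 or 0.4× MIC, alongside a drug-free tube. Counts were taken at the start, then every 2 h until McFarland no. 1 turbidity, as log10 CFU/ml against time. Two separate experiments, each with a new inoculum.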

Streptococcus pyogenes = test: Antimicrobial activity against Streptococcus pyogenes HMC 414 assessed as time required to induce sub-MIC effect at 0.4 times MIC exposed for 2 hrs by plate counting method; assay type: functional
Procedure, shortened: (§5)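 Unexposed Mueller-Hinton broth cultures (about 5 × 10^6 CFU/ml, 35°C) were handled as in the PA-SME set but without the 10× MIC pre-exposure. They were diluted 1:1,000, then given telavancin at final 0.2, 0.3 or 0.4× MIC, with a drug-free control. Viable counts were taken every 2 h until McFarland no. 1 turbidity. Effect duration comes from log10 CFU/ml-time plots; two separate experiments with new inocula.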

Staphylococcus aureus [10] = test: Antimicrobial activity against vancomycin-susceptible-, methicillin-resistant Staphylococcus aureus ATCC 33591 by microdilution method; assay type: functional
Enterococcus faecalis [11] = test: Antimicrobial activity against Enterococcus faecalis HMC 571 assessed as time required to induce sub-MIC effect at 0.2 times MIC exposed for 2 hrs by plate counting method; assay type: functional; procedure, shortened: as §5
Staphylococcus aureus [12] = test: Antimicrobial activity against vancomycin-resistant-, methicillin-resistant Staphylococcus aureus 510 assessed as time required to induce post antibiotic sub-MIC effect at 0.4 times MIC […] by plate counting method; assay type: functional; procedure, shortened: as §1
Staphylococcus aureus [13] = test: Antimicrobial activity against vancomycin-resistant-, methicillin-resistant Staphylococcus aureus 510 assessed as time required to induce sub-MIC effect at 0.4 times MIC exposed for 2 hrs by plate counting method; assay type: functional; procedure, shortened: as §2
Staphylococcus aureus [14] = test: Antimicrobial activity against vancomycin-intermediate-, methicillin-resistant Staphylococcus aureus 770 assessed as time required to induce sub-MIC effect at 0.3 times MIC exposed for 2 hrs by plate counting method; assay type: functional; procedure, shortened: as §4
Staphylococcus aureus [15] = test: Antimicrobial activity against vancomycin-susceptible-, methicillin-resistant Staphylococcus aureus 1306 assessed as time required to induce sub-MIC effect at 0.4 times MIC exposed for 2 hrs by plate counting method; assay type: functional; procedure, shortened: as §2
Enterococcus faecalis [16] = test: Antimicrobial activity against Enterococcus faecalis HMC 571 assessed as time required to induce post antibiotic sub-MIC effect at 0.4 times MIC […] by plate counting method; assay type: functional; procedure, shortened: as §3
Staphylococcus aureus [17] = test: Antimicrobial activity against vancomycin-intermediate-, methicillin-resistant Staphylococcus aureus 555 assessed as time required to induce post antibiotic sub-MIC effect at 0.4 times MIC […] by plate counting method; assay type: functional; procedure, shortened: as §3
Enterococcus faecium = test: Antimicrobial activity against Enterococcus faecium HMC 588 assessed as time required to induce post antibiotic sub-MIC effect at 0.4 times MIC […] by plate counting method; assay type: functional
Procedure, shortened: (§6)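 Mueller-Hinton broth cultures of about 5 × 10^6 CFU/ml were pre-exposed to telavancin at 10× MIC for 1 h at 35°C, then diluted 1:1,000. Telavancin was re-added to final 0.2, 0.3 or 0.4× MIC, alongside a drug-free tube. Viable counts were taken before exposure, after dilution, then every 2 h until McFarland no. 1 turbidity. Duration comes from log10 CFU/ml-versus-time plots; two separate experiments with fresh inocula.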

Staphylococcus aureus [18] = test: Antimicrobial activity against vancomycin-susceptible-, methicillin-resistant Staphylococcus aureus 1307 assessed as time required to induce sub-MIC effect at 0.4 times MIC exposed for 2 hrs by plate counting method; assay type: functional; procedure, shortened: as §2
Staphylococcus aureus [19] = test: Antimicrobial activity against vancomycin-intermediate-, methicillin-resistant Staphylococcus aureus 1287 assessed as time required to induce post antibiotic sub-MIC effect at 0.2 times MIC pre-exposed to Telavancin for 1 hr by plate counting method
Staphylococcus aureus [20] = test: Antimicrobial activity against vancomycin-intermediate-, methicillin-resistant Staphylococcus aureus 555 assessed as time required to induce sub-MIC effect at 0.4 times MIC […] by plate counting method; assay type: functional; procedure, shortened: as §4
Enterococcus faecalis [21] = test: Antimicrobial activity against Enterococcus faecalis HMC 571 assessed as time required to induce post antibiotic sub-MIC effect at 0.2 times MIC pre-exposed to Telavancin […] by plate counting method; assay type: functional; procedure, shortened: as §6

`CCCCCCCCCCNCCN[C@@]1(C)C[C@H](O[C@H]2[C@H](Oc3c4cc5cc3Oc3ccc(cc3Cl)[C@@H](O)[C@@H](NC(=O)[C@@H](CC(C)C)NC)C(=O)N[C@@H](CC(N)=O)C(=O)N[C@H]5C(=O)N[C@H]3C(=O)N[C@H](C(=O)N[C@H](C(=O)O)c5cc(O)c(CNCP(=O)(O)O)c(O)c5-c5cc3ccc5O)[C@H](O)c3ccc(c(Cl)c3)O4)O[C@H](CO)[C@@H](O)[C@@H]2O)O[C@@H](C)[C@H]1O` [TELAVANCIN] was tested. Which PAE (Staphylococcus aureus [1]) did it give?
Its PAE is greater than 10.5 h.

What about the PAE (Staphylococcus aureus [2]) of the same molecule?
The PAE was 2.9 h.

And the PAE (Staphylococcus aureus [3])?
Its PAE is 1 h.

What about the PAE (Staphylococcus aureus [4]) of the same molecule?
The PAE was 1.4 h.

And the MIC (Staphylococcus aureus [5])?
Its MIC is 0.12 µg/mL (≈ 0.0684 µM).

What about the MIC (Staphylococcus aureus [6]) of the same molecule?
Its MIC is 0.25 µg/mL (≈ 0.142 µM).

What about the MIC (Staphylococcus aureus [7]) of the same molecule?
Its MIC is 0.12 µg/mL (≈ 0.0684 µM).

And the PAE (Staphylococcus aureus [8])?
Its PAE is greater than 10 h.

What about the PAE (Staphylococcus aureus [9]) of the same molecule?
Its PAE is 2.6 h.

What about the PAE (Streptococcus pyogenes) of the same molecule?
The PAE was 0.4 h.

What about the MIC (Staphylococcus aureus [10]) of the same molecule?
The MIC was 0.25 µg/mL (≈ 0.142 µM).

And the PAE (Enterococcus faecalis [11])?
Its PAE is 0.1 h.

What about the PAE (Staphylococcus aureus [12]) of the same molecule?
The PAE was 8.1 h.

And the PAE (Staphylococcus aureus [13])?
Its PAE is 3.6 h.

And the PAE (Staphylococcus aureus [14])?
The PAE was 0.8 h.

What about the PAE (Staphylococcus aureus [15]) of the same molecule?
Its PAE is 6 h.

And the PAE (Enterococcus faecalis [16])?
The PAE was 10.6 h.

And the PAE (Staphylococcus aureus [17])?
Its PAE is greater than 10.3 h.

What about the PAE (Enterococcus faecium) of the same molecule?
The PAE was greater than 10 h.

And the PAE (Staphylococcus aureus [18])?
The PAE was 6.3 h.

What about the PAE (Staphylococcus aureus [19]) of the same molecule?
Its PAE is 5.1 h.

What about the PAE (Staphylococcus aureus [20]) of the same molecule?
The PAE was 4.3 h.

And the PAE (Enterococcus faecalis [21])?
Its PAE is 3.9 h.
